In assay [1] the target is T1, Mineralocorticoid receptor (Homo sapiens) (UniProt P08235).
T1 sequence (whole entry): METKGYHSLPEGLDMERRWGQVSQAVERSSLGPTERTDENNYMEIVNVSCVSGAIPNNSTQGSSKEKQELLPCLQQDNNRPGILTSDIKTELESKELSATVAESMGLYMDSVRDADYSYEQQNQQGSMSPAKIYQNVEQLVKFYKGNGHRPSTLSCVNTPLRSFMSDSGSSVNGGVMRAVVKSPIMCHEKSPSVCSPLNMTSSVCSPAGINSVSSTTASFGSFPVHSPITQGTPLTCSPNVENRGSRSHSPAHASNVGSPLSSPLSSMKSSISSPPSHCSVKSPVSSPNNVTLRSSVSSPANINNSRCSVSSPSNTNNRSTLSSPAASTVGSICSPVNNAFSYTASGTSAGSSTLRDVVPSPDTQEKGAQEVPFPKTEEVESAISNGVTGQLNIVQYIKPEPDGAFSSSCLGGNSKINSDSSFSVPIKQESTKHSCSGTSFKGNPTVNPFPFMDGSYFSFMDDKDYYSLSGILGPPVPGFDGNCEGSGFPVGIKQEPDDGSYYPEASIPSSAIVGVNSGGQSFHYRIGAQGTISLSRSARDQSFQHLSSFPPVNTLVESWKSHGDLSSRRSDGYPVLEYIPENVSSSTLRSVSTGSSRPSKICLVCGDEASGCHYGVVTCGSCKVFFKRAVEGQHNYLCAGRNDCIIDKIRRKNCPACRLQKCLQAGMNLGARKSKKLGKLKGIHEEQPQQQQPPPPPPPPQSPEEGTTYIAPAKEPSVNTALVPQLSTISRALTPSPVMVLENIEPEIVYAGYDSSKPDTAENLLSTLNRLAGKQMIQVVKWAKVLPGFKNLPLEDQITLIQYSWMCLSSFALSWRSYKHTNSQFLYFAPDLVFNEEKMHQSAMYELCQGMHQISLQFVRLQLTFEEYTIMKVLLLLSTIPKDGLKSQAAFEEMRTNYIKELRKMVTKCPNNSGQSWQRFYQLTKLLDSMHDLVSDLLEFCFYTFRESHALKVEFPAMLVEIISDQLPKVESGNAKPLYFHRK
The assay can be described thus: (§1) Antagonist activity at cloned mineralocorticoid receptor-ligand binding domain expressed in african green monkey COS7 cells by GAL4 luciferase reporter assay. Conditions: COS-7; concentration not given here. Type of assay: cell-based. A digest of the protocol:
(§2)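 GAL4 DNA-binding domain fused to receptor ligand-binding domain, one-hybrid format. LBD fusion and GAL4_UAS (5 copies, E1b minimal TATA) luciferase reporter plasmids, 50 ng/well each, transfected 16 h into COS-7 cells. Cells grown in phenol red-free DMEM with 10% charcoal/dextran-treated FBS. Compound exposure 20 h, then luciferase read on lysates. Mean of at least duplicate determinations.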
On the technique in general: In a reporter assay the amount or activity of a reporter protein is the signal.

For assay [2], the target named is T2, Mineralocorticoid receptor (Homo sapiens, UniProt P08235).
T2 sequence (P08235 whole entry): T1 sequence (whole entry)
The description is as §1. It is filed as cell-based, COS-7. A digest of the protocol: as §2

For assay [3], the target named is T3, Estrogen receptor (Homo sapiens) (UniProt P03372).
T3 sequence (whole entry): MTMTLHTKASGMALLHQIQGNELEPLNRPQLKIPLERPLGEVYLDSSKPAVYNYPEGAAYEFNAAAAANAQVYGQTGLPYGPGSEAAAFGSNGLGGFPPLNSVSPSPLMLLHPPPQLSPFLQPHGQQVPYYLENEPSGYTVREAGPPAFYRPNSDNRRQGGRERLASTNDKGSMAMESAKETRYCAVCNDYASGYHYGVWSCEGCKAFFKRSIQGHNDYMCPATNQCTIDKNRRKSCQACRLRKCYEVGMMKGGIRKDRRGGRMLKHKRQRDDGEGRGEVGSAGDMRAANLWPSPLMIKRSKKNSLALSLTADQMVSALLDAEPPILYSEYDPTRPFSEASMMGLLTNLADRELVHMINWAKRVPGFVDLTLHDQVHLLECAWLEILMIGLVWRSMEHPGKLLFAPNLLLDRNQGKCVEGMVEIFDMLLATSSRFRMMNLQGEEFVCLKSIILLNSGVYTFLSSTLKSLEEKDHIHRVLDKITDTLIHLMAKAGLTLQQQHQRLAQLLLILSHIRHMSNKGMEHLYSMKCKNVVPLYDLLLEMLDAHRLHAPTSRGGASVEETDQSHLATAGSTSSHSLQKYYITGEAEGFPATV
Briefly: Antagonist activity at cloned estrogen receptor-ligand binding domain expressed in african green monkey COS7 cells by GAL4 luciferase reporter assay upto 10 uM. Type of assay: cell-based. Conditions: COS-7. The gist of the method:
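COS-7 cells in phenol red-free DMEM with 10% charcoal/dextran-treated FBS were transfected for 16 h with a GAL4-DBD/receptor-LBD fusion plasmid and a GAL4_UAS (5 copies, E1b TATA) luciferase reporter, 50 ng/well each. Cells were then given compound for 20 h, and luciferase activity was read from cell lysates by luminometer.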

For another assay, the target named is T4, Progesterone receptor (Homo sapiens, UniProt P06401).
T4 sequence (P06401 whole entry): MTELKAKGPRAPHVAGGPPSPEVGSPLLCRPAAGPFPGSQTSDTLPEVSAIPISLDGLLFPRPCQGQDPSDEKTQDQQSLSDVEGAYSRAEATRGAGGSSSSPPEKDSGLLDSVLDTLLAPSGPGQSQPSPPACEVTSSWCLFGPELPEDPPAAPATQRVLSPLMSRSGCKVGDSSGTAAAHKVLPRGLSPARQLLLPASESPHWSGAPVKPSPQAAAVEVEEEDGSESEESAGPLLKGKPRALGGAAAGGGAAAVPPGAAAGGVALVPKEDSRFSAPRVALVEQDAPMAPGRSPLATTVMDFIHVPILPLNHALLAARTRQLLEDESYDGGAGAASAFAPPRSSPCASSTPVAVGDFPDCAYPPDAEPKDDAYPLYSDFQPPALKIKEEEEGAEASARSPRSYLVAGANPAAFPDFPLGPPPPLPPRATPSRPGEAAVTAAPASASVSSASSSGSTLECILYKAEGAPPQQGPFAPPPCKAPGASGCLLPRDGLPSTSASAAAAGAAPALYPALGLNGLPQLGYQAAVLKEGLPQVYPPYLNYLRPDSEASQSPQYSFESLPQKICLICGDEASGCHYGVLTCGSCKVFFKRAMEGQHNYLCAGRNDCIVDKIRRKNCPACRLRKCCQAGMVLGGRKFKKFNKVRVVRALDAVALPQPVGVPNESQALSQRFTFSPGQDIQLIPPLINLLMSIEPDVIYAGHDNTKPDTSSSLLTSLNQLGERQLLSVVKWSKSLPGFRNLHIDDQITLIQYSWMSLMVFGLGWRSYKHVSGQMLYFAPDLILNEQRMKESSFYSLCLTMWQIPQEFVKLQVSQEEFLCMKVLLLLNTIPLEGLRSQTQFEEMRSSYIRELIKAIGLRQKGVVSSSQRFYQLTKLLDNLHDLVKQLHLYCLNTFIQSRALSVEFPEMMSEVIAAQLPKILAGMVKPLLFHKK
The assay can be described thus: Inhibition of progesterone receptor mediated progesterone-induced alkaline phosphatase activity in human T47D cells. Type of assay: cell-based.

SMILES strings stand for the structures. pIC50: −log10 of the molar value. Calls of active or inactive are those of the source. The rule behind the calls is not given here.

In assay [1], `CC1(C)OCC(=O)Nc2ccc(-c3cc(F)cc(C#N)c3)cc21` gave an inhibition of 32%. The negative-log IC50 (pIC50) is less than 5.52 in assay [2] and 7.60 at Progesterone receptor. In assay [3], the result was inactive.

Take `CCC1(c2ccco2)OCC(=O)Nc2ccc(-c3cc(F)cc(C#N)c3)cc21` (configuration not stated): the inhibition in assay [1] was determined as 82%. Also, the pIC50 in assay [2] was less than 5.52; against Progesterone receptor it was 7.93. In addition, the outcome in assay [3] was inactive.

As to `N#Cc1cc(F)cc(-c2ccc3c(c2)C(c2ccco2)(c2ccco2)OCC(=O)N3)c1`, the inhibition in assay [1] came out at 60%. Besides, the pIC50 in assay [2] is less than 5.52; against Progesterone receptor it was 7.88. Moreover, the outcome in assay [3] was inactive.

A word on the inhibition: it is the change of the read-out against control, counted positive when it falls. For orientation: pIC50 means the IC50 on a negative log10 scale, so that one unit is a factor of ten.

The values above are taken from ChEMBL document CHEMBL1157410, “7-aryl 1,5-dihydro-benzo[e][1,4]oxazepin-2-ones and analogs as non-steroidal progesterone receptor antagonists” (Bioorg Med Chem, 2008).
